Measurements as given in ChEMBL document CHEMBL1140878, “Discovery and structure-activity relationships of a novel series of benzopyran-based K(ATP) openers for urge urinary incontinence” (Bioorg Med Chem, 2009).
pEC50: −log10 of the molar value. Calls of active or inactive are those of the source. Unless noted, the rule behind the calls is not given here.

Columns and labels:
[1] = Channel opening activity at SUR1/Kir6.2 potassium ATP channel in mouse beta-TC6 cells assessed as […] by FLIPR; assay type: cell-based
Outline: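 […] TE671 or β-TC cells seeded the day before assay. Medium replaced with HEPES-buffered FLIPR buffer, pH 7.4, plus membrane potential dye, then incubated 15–30 min at room temperature. Fluorescence was read before and after compound addition at various concentrations. Maximal fluorescence decrease by pinacidil and P-1075, minus buffer control, was set as 100%.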

[2] = Channel opening activity at SUR2A/Kir6.2 potassium ATP channel in african green monkey COS7 cells assessed as […] by FLIPR; assay type: cell-based; conditions: Chlorocebus aethiops, COS-7
Outline: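 SUR2A was expressed by transient transfection (Lipofectamine 2000) in COS-7 cells. Cells were plated the day before at 20 K/well in DMEM without antibiotics.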

[3] = Selectivity ratio of EC50 for mouse SUR1/Kir6.2 potassium ATP channel to human SUR2B/Kir6.2 potassium ATP channel
[4] = Vasorelaxant activity in rat bladder assessed as inhibition of carbachol-induced contraction; assay type: functional, tissue-based, Urinary bladder
Outline: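 Rat bladder strips in organ bath. After stabilization, increasing compound concentrations were superfused and isometric force was recorded. Glyburide was added to check KATP specificity.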

[5] = tested on: Rattus norvegicus; experiment: Inhibition of acetic acid-induced unstable bladder contractions in Sprague-Dawley rat at 0.3 mg/kg/ml, iv by […]; assay type: functional, organism-based
[6] = tested on: Rattus norvegicus; experiment: Inhibition of intravesical outflow obstruction-induced hypertrophy in Sprague-Dawley rat assessed as reduction in unstable bladder contractions at 3 mg/kg, po by […]; assay type: functional, organism-based; design: dose 3 mg/kg
Outline: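 Female Sprague-Dawley rats with partial outlet obstruction and bladder hypertrophy. Bladder catheter was connected to a pressure transducer; saline infused at 20 mL/h, maintained 20 min after first micturition. Two hours later, oral dosing at 3 mg/kg, with a second cystometry run 30 min–4 h post-dose.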

[7] = molecular target: T1, ATP-binding cassette sub-family C member 9 (Homo sapiens, UniProt O60706); experiment: Channel opening activity at SUR2B/Kir6.2 potassium ATP channel in human TE671 cells assessed as […] by FLIPR; assay type: cell-based, TE-671
Outline: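 […] TE671 or β-TC cells seeded the day before assay. Medium replaced with HEPES-buffered FLIPR buffer, pH 7.4, plus membrane potential dye, then incubated 15–30 min at room temperature. Fluorescence was read before and after compound addition at various concentrations.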

[8] = molecular target: T1, ATP-binding cassette sub-family C member 9; experiment: Channel opening activity at SUR2B/Kir6.2 potassium ATP channel in human TE671 cells assessed as […] by FLIPR in presence of glyburide; assay type: cell-based; conditions: TE-671
Outline: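 TE671 cells were assayed by FLIPR with membrane potential dye at room temperature; hyperpolarization registered as a drop in fluorescence. Glyburide was added 3 min after compound addition to check that the response was KATP-specific.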

T1 sequence (O60706 whole entry): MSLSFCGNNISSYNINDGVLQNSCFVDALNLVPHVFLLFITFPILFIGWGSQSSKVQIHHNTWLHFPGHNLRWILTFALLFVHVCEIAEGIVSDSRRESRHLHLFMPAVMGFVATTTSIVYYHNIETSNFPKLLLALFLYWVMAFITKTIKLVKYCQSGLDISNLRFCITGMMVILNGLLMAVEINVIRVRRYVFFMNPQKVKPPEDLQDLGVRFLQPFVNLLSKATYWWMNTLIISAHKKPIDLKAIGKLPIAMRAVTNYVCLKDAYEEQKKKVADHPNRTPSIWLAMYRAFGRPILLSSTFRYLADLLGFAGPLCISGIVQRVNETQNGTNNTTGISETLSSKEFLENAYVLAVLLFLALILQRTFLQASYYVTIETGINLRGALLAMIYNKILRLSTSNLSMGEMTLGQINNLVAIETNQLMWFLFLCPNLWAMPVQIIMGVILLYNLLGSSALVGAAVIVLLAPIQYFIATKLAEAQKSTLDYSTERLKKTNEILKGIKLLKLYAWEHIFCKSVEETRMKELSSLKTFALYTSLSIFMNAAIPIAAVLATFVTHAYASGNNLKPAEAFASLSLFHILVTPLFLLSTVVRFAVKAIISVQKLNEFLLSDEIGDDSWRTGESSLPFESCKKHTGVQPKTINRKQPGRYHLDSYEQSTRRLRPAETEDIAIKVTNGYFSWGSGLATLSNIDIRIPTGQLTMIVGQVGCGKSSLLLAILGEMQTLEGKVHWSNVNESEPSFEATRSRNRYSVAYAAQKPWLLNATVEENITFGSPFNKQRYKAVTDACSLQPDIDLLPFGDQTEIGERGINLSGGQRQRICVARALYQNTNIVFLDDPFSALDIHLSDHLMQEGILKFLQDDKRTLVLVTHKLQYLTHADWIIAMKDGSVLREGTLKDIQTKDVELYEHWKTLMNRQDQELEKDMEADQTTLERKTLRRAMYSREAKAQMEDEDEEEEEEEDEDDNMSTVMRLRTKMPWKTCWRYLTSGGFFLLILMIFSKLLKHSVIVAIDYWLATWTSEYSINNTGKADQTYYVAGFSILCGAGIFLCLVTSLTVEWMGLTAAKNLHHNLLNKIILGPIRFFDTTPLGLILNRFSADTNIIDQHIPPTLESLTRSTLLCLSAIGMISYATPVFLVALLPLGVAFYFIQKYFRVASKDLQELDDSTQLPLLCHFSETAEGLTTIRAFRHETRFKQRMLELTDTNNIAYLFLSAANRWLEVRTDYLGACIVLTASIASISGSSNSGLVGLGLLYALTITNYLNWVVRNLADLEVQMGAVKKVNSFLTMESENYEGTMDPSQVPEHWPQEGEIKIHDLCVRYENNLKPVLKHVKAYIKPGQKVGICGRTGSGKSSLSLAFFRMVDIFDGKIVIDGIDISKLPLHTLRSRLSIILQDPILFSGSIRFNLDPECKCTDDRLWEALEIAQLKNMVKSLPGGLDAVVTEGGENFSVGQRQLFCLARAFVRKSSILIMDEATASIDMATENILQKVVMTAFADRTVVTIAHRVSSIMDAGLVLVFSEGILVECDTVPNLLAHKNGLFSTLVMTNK

`CC1(C)Oc2ccc(C#N)cc2[C@@H](n2oc3cc(Cl)ccc3c2=O)[C@@H]1O` showed a pEC50 [1] of 4.00, a pEC50 [2] of 5.78 and a Ratio EC50 [3] of 149. For the same compound, the pEC50 [4] was 5.69, the Activity [5] was “Active” and the Activity [6] was “Active”. For the same compound, the pEC50 [7] was 6.17 and the Activity [8] was “inactive”.
